# ChEMBL document CHEMBL1131062, “Synthesis and pharmacological characterization of O-alkynyloximes of tropinone and N-methylpiperidinone as muscarinic agonists” (J Med Chem, 1998)
# Values joined by “and” are separate entries in the source; they are usually repeats but may differ in a detail not shown here. Identical values can stand only once.
# Tests used:
# [1] = species: Oryctolagus cuniculus; test: Concentration required to relax phenylephrine-precontracted aortic rings by 50% in endothelium denuded rabbit aorta; details: read-out: ED50 (the source's name)
# [2] = molecular target: T1, Muscarinic acetylcholine receptor M3 (Rattus norvegicus, UniProt P08483); test: Binding affinity to Muscarinic acetylcholine receptor M3 by measuring its ability to displace [3H]N-methylscopolamine binding in rat submandibulary gland
# In short: (§1)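 Rat submandibulary gland membranes prepared in Na+/Mg2+ HEPES buffer pH 7.4. Incubated 45 min at 30 °C with 0.3 nM [3H]-N-methylscopolamine and test compound (10 nM–10 mM). Nonspecific binding defined with 1 μM (±)-QNB. Pellet obtained by centrifugation and counted by scintillation. Triplicate determinations. Ki derived from IC50 by Cheng–Prusoff.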
# [3] = Inhibitory selectivity for Muscarinic receptors M3 and M1
# In short: (§2)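 Ratios of Ki values from rat tissue displacement binding. M1 used cerebral cortex with 0.5 nM [3H]pirenzepine. M2 used heart ventricle and M3 used submandibulary gland, both with 0.3 nM [3H]-N-methylscopolamine. All incubations ran 45 min at 30 °C with test compound at 10 nM–10 mM. Ki obtained by Cheng–Prusoff. Three independent experiments.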
# [4] = molecular target: Muscarinic receptor M2 and M3 (Rattus norvegicus) (UniProt P08483+P10980); test: Inhibitory selectivity for Muscarinic receptors M3 and M2; format: protein assay
# In short: as §2
# [5] = molecular target: Muscarinic receptor M1 and M2 (Rattus norvegicus) (UniProt P08482+P10980); test: Inhibitory selectivity for Muscarinic receptors M2 and M1; format: protein assay
# In short: as §2
# [6] = species: Rattus norvegicus; test: Concentration required to relax phenylephrine-precontracted aortic rings by 50% in endothelium intact rat aorta; format: functional; details: read-out: ED50 (the source's name)
# In short: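 Endothelium-intact rat aortic rings equilibrated 60 min at 37 °C under 95% O2/5% CO2. Endothelium confirmed by relaxation to 10^-6 M ACh. After washout, rings precontracted with 10^-7 M phenylephrine. Test compound added cumulatively (10^-6–10^-4 M) at 2-min intervals. Each ring used once. ED50 taken from percent phenylephrine response versus concentration.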
# [7] = molecular target: T2, Muscarinic acetylcholine receptor M2 (Rattus norvegicus, UniProt P10980); test: Binding affinity to Muscarinic acetylcholine receptor M2 by measuring its ability to displace [3H]N-methylscopolamine binding in rat heart
# T2 sequence (P10980 whole entry): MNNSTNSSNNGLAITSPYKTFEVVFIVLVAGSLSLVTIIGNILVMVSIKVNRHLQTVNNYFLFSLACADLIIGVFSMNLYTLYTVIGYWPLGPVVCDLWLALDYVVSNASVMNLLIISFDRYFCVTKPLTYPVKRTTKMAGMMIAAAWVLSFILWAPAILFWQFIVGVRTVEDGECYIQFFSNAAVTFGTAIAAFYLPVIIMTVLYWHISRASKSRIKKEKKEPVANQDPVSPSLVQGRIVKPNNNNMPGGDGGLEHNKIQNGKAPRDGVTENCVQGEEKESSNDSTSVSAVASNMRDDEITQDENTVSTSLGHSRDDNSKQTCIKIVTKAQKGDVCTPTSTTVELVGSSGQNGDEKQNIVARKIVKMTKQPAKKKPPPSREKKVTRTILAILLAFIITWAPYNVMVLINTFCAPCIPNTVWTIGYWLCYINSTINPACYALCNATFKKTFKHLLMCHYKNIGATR
# In short: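 Rat heart ventricle membranes, homogenized in sucrose/TRIS and washed in Na+/Mg2+ HEPES buffer pH 7.4. Nonspecific binding defined with 1 μM (±)-QNB. Bound ligand separated by centrifugation and counted by scintillation. Triplicate determinations. Ki derived from IC50 by Cheng–Prusoff.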
# [8] = molecular target: T1, Muscarinic acetylcholine receptor M3; test: The compound was evaluated for its ability to inhibit [3H]NMS binding to Muscarinic acetylcholine receptor in submandibular salivary gland; format: tissue-based
# In short: as §1
# Muscarinic receptor M2 and M3 (Rattus norvegicus), sequence (P08483 whole entry, looked up, one chain of several): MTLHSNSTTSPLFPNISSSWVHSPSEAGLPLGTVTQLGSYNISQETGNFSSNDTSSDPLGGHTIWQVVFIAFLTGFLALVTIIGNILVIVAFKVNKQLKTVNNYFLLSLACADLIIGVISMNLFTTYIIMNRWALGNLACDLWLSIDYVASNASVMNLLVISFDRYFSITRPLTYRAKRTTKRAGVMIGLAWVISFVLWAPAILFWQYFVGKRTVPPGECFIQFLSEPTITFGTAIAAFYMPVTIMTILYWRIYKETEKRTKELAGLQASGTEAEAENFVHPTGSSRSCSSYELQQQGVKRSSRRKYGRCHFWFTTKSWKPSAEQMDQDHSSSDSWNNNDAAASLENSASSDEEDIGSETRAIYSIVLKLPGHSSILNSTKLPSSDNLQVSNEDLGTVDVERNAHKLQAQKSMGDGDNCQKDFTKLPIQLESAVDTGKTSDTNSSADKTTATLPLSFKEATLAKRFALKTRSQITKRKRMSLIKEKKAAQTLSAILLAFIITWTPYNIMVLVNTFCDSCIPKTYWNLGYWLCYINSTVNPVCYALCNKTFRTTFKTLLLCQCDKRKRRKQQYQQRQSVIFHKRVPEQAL
# T1 sequence (P08483 whole entry): as the sequence (P08483 whole entry, looked up, one chain of several) above
# Muscarinic receptor M1 and M2 (Rattus norvegicus), sequence (P08482 whole entry, looked up, one chain of several): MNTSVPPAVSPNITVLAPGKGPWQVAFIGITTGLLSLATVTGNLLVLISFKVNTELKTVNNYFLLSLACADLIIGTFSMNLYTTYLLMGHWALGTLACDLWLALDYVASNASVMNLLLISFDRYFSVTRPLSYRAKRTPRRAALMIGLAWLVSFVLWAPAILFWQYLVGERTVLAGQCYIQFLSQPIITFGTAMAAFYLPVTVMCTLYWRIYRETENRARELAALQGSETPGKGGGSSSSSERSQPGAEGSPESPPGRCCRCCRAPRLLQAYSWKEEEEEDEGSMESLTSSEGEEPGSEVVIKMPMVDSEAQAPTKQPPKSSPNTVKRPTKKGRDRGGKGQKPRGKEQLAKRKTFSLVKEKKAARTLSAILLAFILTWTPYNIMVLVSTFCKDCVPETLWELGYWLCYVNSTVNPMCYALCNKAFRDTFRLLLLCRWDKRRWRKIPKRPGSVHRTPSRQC
SMILES,EC50 [1] [µM],Ki [2] [µM],Selectivity ratio [3],Selectivity ratio [4],Selectivity ratio [5],EC50 [6] [µM],Ki [7],Ki [8] [µM]
C#CC(CC)ON=C1CC2CCC(C1)N2C (configuration not stated),41,6.31,22,1.1,20,5.5,6.31 µM,–
C#CC(CC)ON=C1CCN(C)CC1 (configuration not stated),18,10,1.5,0.85,1.8,7.6,10 µM,–
C#CCCCON=C1CCN(C)CC1,13,15.8,1.7,1.5,1.1,9.3,10 µM,–
C#CCC(C)ON=C1CC2CCC(C1)N2C (configuration not stated),23,3.16,29,1.8,16,5.4,1.58 µM,–
C#CCON=C1CC2CCC(C1)N2C,7.1,–,4.6,1.1,4.2,3.5,6.31 µM and 25.1 µM,–
CN1CCC(=NO)CC1,78,3160,7.6,8.5,0.9,43,398 µM,–
COC(=O)C1=CCCN(C)C1 [ARECOLINE],–,–,–,–,–,1.6,–,–
CN1C2CCC1CC(=NO)C2,320,794,1.4,18,0.74,53,39.8 µM,–
CC#CCCON=C1CC2CCC(C1)N2C,9.8,2.51,3,0.66,4.5,7.8,3.16 µM,–
C#CC(C)ON=C1CCN(C)CC1 (configuration not stated),41,79.4,14,6.3,2.2,7.8,12.6 µM,–
CC#CCON=C1CCN(C)CC1,8.7,126,35,17,2,8.7,7.94 µM,–
C#CCC(C)ON=C1CCN(C)CC1 (configuration not stated),25,50.1,15,5.4,2.9,5,10 µM,–
CC#CCON=C1CC2CCC(C1)N2C,4.8,15.8,27,1.1,24,3.4,12.6 µM,20
O=C1CCCN1CC#CCN1CCCC1 [OXOTREMORINE],–,0.398,0.63,2,0.32,0.044,0.2 µM,–
C#CCCON=C1CC2CCC(C1)N2C,15,10,6.8,0.34,19,5.3,31.6 µM,–
C#CC(C)ON=C1CC2CCC(C1)N2C (configuration not stated),26,3.98,0.46,0.72,4.5,6.9,6.31 µM,–
C#CCON=C1CCN(C)CC1,11,20,0.42,0.72,0.59,6.8,25.1 µM,–
C#CCCON=C1CCN(C)CC1,28,39.8,25,3.7,6.2,7.4,10 µM,–
CON=C1CCN(C)CC1,260,25.1,0.51,0.71,0.74,13,39.8 µM,–
C#CCCCON=C1CC2CCC(C1)N2C,6.5,10,16,1.3,12,5.9,6.31 µM,–
CC#CCCON=C1CCN(C)CC1,–,39.8,2,0.27,7.5,6.3,15.8 µM,–
CCC#CCON=C1CC2CCC(C1)N2C,3.5,3.16,0.56,0.23,2.4,1.3,12.6 µM,79.4
CON=C1CC2CCC(C1)N2C,11,100,0.1,0.74,0.14,11,126 µM,–
CCC#CCON=C1CCN(C)CC1,12,20,5.4,1.4,4,6.2,15.8 µM,–
C[N+](C)(C)CC#CCOC(=O)Nc1cccc(Cl)c1,0.35,–,0.46,0.33,1.4,9.6,6.31 µM,–
